Experimental data reported in paper PMC3648642 (Journal of medicinal chemistry, 2013).

Columns and labels:
TSPO [1] = molecular target: T1, TSPO (Rattus norvegicus, UniProt P16257); assay: Radioligand displacement of 3H-PK 11195 in C6 glioma cell lysate; assay type: binding; conditions: for decrease in affinity with respect to parent compound: R2 hydrogen replaced with methyl
[2] = within the first 12 minutes post-administration; cited from earlier work
TSPO [3] = conditions: high-affinity TSPO ligand for comparison; cited from earlier work
C6 glioma = assay type: in vivo, Wistar rats
In short: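 C6 glioma-bearing Wistar rats were given the 18F-labelled test compound (radiochemical purity >99%) and imaged by 90-minute dynamic microPET. Time-activity curves were drawn for tumor, normal brain and plasma across eight representative studies. Plasma radiometabolites were analysed by radio-HPLC at 2, 12, 30, 60 and 90 min. Brains were processed post mortem for staining and immunohistochemistry.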

[4] = Radio-HPLC of radiometabolites in plasma during PET scanning; assay type: in vivo, rat; conditions: 2, 12, 30, 60, 90 min
TSPO [5] = molecular target: T1, TSPO; assay: Biodistribution and specific binding; assay type: in vivo, rats
In short: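 Normal rats received an infusion of the 18F-labelled test compound (radiochemical purity >99%, specific activity >4203 Ci/mmol). Tissues were harvested 60 minutes after infusion, and their radioactivity was counted. Values are expressed as percentage of injected dose per gram of tissue (%ID/g).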

[6] = bolus of non-radioactive 6b (10 mg/kg) at 30 minutes, 60-minute assay

CCN(CC)C(=O)Cc1c(-c2ccc(OC)cc2)nn2c(C)c(C)c(C)nc12 [Compound 5d]
decrease in affinity with respect to parent compound (TSPO [1]): approximately 10 fold

CCN(CC)C(=O)Cc1c(-c2ccc(OCC[18F])cc2)nn2c(C)cc(C)nc12 [^18F-6a, N,N-diethyl-2-(2-(4-(2-[^18F]fluoroethoxy)phenyl)-5,7-dimethylpyrazolo[1,5-a]pyrimidin-3-yl)acetamide]
metabolism in plasma [2]: up to 30%

COc1ccccc1CN(C(C)=O)c1cnccc1Oc1ccccc1 [PBR28, N-(2-methoxybenzyl)-N-(4-phenoxypyridin-3-yl)acetamide]
Ki (TSPO [3]): 4 nM

CCc1cc(CC)n2nc(-c3ccc(OCCF)cc3)c(CC(=O)N(CC)CC)c2n1 [Compound 6b, 2-(5,7-diethyl-2-(4-(2-fluoroethoxy)phenyl)pyrazolo[1,5-a]pyrimidin-3-yl)-N,N-diethylacetamide]
enhancement in affinity compared to 6a (DPA-714) (TSPO [1]; TSPO affinity): 36 fold

CCc1cc(CC)n2nc(-c3ccc(OCC[18F])cc3)c(CC(=O)N(CC)CC)c2n1 [^18F-6b, 2-(5,7-diethyl-2-(4-(2-[^18F]fluoroethoxy)phenyl)pyrazolo[1,5-a]pyrimidin-3-yl)-N,N-diethylacetamide]
tracer uptake in brain (tumor vs normal brain) (C6 glioma; dynamic PET, 90-minute acquisition): majority of tracer uptake in the brain was localized to the tumor | clearance from plasma (C6 glioma; time-activity curve, 90-minute dynamic acquisition): quickly cleared from the plasma | radioactive species detected in plasma [4]: the only radioactive species detected in plasma at all time points | accumulation in brain, testes, skull, and skeletal muscle (TSPO [5]; 60 minutes after infusion): Very minor accumulation | accumulation in spleen, heart, kidney, and lung (TSPO [5]; 60 minutes after infusion): elevated accumulation | uptake in liver, colon, small bowel, and stomach (TSPO [5]; 60 minutes after infusion): Moderate uptake | radioactivity in whole blood or urine (TSPO [5]; 60 minutes post-administration): very little radio-activity | activity in muscle or liver with displacement (TSPO [5]; [6]): essentially unchanged with displacement | activity in spleen, heart, kidney, and lung with displacement (TSPO [5]; [6]): reduced to background levels | activity in urine with displacement (TSPO [5]; [6]): elevated with displacement

CCN(CC)C(=O)Cc1c(-c2ccc(OCCF)cc2)nn2c(C)c(C)c(C)nc12 [Compound 6d]
decrease in affinity with respect to parent compound (TSPO [1]): approximately 10 fold
